ChEMBL document CHEMBL2203205 (Eur J Med Chem, 2012)

Columns and labels:
[1] = Half life in Sprague-Dawley rat at 10 mg/kg, po; type: ADME, organism-based; design: dose 10 mg/kg, route oral; settings: in vivo
Procedure, shortened: (§1)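 Male Sprague-Dawley rats dosed intravenously (3 mg/kg) and orally (10 mg/kg). PK parameters came from non-compartmental analysis of plasma concentration vs time curves.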

[2] = target: T1, Alpha-1A adrenergic receptor (Homo sapiens, UniProt P35348); test: Inhibition of alpha1A adrenergic receptor
T1 sequence (P35348 whole entry): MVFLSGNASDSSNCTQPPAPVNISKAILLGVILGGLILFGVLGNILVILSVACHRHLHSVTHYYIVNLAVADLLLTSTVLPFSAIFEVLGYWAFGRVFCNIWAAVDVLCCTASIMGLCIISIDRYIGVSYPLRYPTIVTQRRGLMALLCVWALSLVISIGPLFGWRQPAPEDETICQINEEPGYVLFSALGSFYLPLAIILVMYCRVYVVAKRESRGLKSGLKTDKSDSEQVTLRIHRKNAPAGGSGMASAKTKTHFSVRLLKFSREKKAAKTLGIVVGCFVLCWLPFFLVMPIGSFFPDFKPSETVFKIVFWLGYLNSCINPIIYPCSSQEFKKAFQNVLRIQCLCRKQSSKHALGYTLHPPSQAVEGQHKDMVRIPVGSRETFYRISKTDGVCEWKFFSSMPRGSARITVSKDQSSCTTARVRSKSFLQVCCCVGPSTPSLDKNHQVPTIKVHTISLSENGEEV
Procedure, shortened: (§2)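 Radioligand competition binding, run first as a single-concentration broad screen at […], then as concentration-response for follow-up targets, with the reference compound tested in parallel. Specific binding is total minus binding in excess unlabelled ligand, expressed as % of control specific binding. IC50 and Hill coefficient come from non-linear Hill-equation regression of competition curves built from mean replicate values.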

[3] = target: T2, Alpha-1D adrenergic receptor (Homo sapiens, UniProt P25100); test: Inhibition of alpha1D adrenergic receptor; procedure, shortened: as §2
T2 sequence (P25100 whole entry): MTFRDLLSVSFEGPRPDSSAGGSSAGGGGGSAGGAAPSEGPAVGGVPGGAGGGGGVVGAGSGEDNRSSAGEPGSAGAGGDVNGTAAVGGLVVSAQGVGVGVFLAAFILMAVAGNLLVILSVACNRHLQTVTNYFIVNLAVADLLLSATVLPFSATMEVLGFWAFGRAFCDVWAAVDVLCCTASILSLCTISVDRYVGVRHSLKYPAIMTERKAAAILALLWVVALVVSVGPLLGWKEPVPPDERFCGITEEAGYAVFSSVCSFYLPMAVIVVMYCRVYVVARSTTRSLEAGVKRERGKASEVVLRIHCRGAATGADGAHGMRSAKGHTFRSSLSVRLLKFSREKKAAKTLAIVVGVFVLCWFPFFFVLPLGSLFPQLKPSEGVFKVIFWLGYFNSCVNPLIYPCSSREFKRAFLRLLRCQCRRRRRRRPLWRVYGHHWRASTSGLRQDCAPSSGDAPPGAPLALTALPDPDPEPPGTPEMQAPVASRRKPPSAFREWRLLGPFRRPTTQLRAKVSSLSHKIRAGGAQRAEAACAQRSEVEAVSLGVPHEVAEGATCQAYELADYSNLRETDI

[4] = target: T3, Alpha-2B adrenergic receptor (Homo sapiens, UniProt P18089); test: Inhibition of alpha2B adrenergic receptor
T3 sequence (P18089 whole entry): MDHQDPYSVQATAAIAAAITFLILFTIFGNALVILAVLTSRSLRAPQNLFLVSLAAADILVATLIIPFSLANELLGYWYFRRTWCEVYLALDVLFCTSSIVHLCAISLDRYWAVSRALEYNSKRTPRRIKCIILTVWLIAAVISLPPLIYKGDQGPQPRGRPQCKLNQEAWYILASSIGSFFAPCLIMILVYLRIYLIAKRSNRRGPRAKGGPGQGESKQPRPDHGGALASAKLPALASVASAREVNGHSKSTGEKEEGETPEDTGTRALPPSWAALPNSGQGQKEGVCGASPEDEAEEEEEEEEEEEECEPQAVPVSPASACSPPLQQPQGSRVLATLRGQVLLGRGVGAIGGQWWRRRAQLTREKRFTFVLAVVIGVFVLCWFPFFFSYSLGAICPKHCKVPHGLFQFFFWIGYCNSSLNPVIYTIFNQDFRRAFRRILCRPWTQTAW
Procedure, shortened: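 Binding assay from a broad screen, with a reference compound tested concurrently. Specific binding was total minus nonspecific binding (excess unlabelled ligand). IC50 and Hill coefficient came from non-linear regression of competition curves using mean replicate values.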

[5] = target: T4, Alpha-2C adrenergic receptor (Homo sapiens, UniProt P18825); test: Inhibition of alpha2C adrenergic receptor; procedure, shortened: as §2
T4 sequence (P18825 whole entry): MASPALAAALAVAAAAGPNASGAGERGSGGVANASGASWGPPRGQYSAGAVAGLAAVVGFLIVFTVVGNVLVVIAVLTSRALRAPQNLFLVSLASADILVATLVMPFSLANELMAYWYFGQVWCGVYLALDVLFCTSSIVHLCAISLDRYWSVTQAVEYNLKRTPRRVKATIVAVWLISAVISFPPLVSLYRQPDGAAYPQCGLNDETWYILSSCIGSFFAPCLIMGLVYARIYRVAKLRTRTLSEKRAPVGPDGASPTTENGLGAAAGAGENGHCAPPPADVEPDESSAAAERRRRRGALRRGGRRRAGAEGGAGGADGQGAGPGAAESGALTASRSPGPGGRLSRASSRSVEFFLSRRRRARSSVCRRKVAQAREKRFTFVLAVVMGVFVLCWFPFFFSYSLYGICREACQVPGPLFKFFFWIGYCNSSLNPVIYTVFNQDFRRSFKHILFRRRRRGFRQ

[6] = Tmax in Sprague-Dawley rat at 10 mg/kg, po; type: ADME, organism-based; design: dose 10 mg/kg, route oral; settings: in vivo; procedure, shortened: as §1
[7] = AUC in Sprague-Dawley rat at 3 mg/kg, iv; type: ADME, organism-based; design: dose 3 mg/kg, route intravenous; settings: plasma; procedure, shortened: as §1
[8] = target: Voltage-gated inwardly rectifying potassium channel KCNH2 (Homo sapiens, UniProt Q12809); test: Inhibition of human recombinant ERG expressed in HEK293 cells after 5 to 10 mins by conventional whole-cell patch clamp assay; type: cell-based
Procedure, shortened: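 Conventional whole-cell patch clamp on HEK-293 cells stably expressing hERG, cultured 1–7 days in DMEM/GlutaMax-1 + 10% FBS on collagen-coated dishes. Holding potential was −80 mV. Compound was superfused 5–10 min per concentration at rt (22–24 °C). Tail current amplitude was measured before and after superfusion. IC50 came from a logistic fit of the concentration-response.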

Cytochrome P450 2D6 = Cytochrome P450 2D6 (Homo sapiens, UniProt P10635); test: Inhibition of human CYP2D6; type: ADME
Cytochrome P450 2D6, sequence (P10635 whole entry): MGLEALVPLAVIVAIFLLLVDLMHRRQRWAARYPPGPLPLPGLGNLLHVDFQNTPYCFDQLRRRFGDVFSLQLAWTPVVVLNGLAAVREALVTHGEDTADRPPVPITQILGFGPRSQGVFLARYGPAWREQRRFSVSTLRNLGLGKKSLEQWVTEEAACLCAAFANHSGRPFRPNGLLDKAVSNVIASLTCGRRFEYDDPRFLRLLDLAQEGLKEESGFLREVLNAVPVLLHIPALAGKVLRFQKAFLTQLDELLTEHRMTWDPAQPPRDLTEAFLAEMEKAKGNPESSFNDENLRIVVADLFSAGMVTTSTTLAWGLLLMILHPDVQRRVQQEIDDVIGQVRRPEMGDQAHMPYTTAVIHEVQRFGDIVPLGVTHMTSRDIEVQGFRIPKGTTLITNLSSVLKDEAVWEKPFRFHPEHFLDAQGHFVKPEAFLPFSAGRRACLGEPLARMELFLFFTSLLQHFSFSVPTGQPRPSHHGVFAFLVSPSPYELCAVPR

Voltage-gated inwardly rectifying potassium channel KCNH2, sequence (Q12809 whole entry, the tested form may be a part): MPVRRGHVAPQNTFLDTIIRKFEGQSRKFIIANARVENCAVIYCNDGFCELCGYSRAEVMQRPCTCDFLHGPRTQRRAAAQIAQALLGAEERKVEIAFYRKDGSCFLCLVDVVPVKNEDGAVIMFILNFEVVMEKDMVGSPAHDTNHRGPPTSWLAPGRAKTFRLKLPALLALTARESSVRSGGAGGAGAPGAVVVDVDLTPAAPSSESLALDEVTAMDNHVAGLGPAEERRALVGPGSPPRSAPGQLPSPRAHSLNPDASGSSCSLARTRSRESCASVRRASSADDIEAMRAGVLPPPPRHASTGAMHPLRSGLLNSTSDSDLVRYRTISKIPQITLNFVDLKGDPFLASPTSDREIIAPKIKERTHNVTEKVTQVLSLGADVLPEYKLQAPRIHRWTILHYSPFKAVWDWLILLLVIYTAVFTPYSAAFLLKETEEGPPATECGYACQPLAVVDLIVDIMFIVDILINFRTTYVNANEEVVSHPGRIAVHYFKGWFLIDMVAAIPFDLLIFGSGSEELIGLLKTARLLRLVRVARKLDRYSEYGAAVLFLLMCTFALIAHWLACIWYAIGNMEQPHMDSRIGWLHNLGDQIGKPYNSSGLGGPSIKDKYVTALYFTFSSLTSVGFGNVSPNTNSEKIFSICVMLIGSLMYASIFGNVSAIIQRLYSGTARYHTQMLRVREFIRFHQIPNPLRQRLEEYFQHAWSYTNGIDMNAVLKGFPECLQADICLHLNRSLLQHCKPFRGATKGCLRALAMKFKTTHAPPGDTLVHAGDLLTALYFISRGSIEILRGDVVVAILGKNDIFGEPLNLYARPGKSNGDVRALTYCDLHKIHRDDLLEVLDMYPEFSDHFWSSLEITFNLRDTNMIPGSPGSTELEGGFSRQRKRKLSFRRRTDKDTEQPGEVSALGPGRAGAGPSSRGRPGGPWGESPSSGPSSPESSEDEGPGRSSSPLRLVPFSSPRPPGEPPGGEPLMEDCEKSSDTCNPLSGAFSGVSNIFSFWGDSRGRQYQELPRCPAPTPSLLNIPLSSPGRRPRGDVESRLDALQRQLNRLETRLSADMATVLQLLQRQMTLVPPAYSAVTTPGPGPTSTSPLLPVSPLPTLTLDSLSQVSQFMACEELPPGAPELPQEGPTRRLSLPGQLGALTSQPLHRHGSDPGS

- half-life [1]: 12 h
- IC50 [2]: 1900 nM
- IC50 [3]: 2200 nM
- IC50 [4]: 32000 nM
- IC50 [5]: 11000 nM
- Tmax [6]: 2 h
- AUC [7]: 95.2 ng·h/mL
- IC50 (Cytochrome P450 2D6): 750 nM
SMILES: N=C(Nc1ccc2c(c1)CCN2C1CCNCC1)c1cccs1
- IC50 [8]: > 100000 nM
